Experimental findings from ChEMBL document CHEMBL4138195, “Discovery of novel propargylamine-modified 4-aminoalkyl imidazole substituted pyrimidinylthiourea derivatives as multifunctional agents for the treatment of Alzheimer's disease” (Eur J Med Chem, 2018) are described below.

Data set [1] addresses T1, Amine oxidase [flavin-containing] B (Homo sapiens, UniProt P27338).
T1 sequence (P27338 whole entry): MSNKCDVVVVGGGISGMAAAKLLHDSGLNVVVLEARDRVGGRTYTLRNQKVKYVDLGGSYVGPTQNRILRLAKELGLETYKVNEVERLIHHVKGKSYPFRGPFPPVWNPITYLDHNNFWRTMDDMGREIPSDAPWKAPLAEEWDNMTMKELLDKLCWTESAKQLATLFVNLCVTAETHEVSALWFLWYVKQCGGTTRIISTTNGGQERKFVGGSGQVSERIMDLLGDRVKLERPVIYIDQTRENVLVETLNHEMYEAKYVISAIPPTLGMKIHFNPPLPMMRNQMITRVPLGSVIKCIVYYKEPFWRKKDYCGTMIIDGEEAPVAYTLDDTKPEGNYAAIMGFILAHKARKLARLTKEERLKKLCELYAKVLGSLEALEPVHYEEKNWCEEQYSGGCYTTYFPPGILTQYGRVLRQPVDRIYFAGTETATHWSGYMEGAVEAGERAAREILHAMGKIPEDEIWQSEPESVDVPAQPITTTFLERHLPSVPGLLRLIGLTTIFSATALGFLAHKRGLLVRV
Put plainly: Inhibition of recombinant human MAOB at 50 uM using benzylamine as substrate preincubated for 15 mins followed by substrate addition measured after 15 mins by Amplex red reagent based fluorescence assay. The following applies: 0.25 h.

The target in a further data set is Butyrylcholinesterase (Rattus norvegicus, UniProt Q9JKC1). Put plainly: Inhibition of BuChE in rat serum using butyrylthiocholine iodide as substrate after 20 mins by Ellman's method.
Chain of Butyrylcholinesterase (Q9JKC1 whole entry): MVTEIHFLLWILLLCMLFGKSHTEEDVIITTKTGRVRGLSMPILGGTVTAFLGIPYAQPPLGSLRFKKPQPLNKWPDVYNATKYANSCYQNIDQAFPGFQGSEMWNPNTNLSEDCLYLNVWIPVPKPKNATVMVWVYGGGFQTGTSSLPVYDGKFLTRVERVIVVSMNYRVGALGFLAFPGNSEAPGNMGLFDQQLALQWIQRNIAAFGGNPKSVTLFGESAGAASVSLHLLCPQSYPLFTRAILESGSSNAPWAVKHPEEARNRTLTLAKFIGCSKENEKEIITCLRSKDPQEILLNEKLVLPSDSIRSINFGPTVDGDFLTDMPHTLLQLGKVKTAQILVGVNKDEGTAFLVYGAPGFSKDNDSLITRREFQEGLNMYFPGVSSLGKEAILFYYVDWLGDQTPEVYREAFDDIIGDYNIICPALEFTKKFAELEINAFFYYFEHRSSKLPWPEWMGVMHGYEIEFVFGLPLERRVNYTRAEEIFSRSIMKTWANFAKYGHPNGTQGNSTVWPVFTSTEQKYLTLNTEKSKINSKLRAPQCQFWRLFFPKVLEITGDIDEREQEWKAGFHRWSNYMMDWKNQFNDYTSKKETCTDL
The species named for a further data set is Rattus norvegicus. The experiment in a line: Selectivity index, ratio of IC50 for BuChE in rat serum to IC50 for AChE in rat cortex homogenate. It counts as tissue-based.
Data set [2] addresses Butyrylcholinesterase (Rattus norvegicus) (UniProt Q9JKC1). The experiment in a line: Inhibition of BuChE in rat serum at 40 uM using butyrylthiocholine iodide as substrate after 20 mins by Ellman's method.
Another data set can be described thus: in vitro. Particulars: PAMPA.
The next data set deals with T2, Acetylcholinesterase (Rattus norvegicus, UniProt P37136).
T2 sequence (P37136 whole entry): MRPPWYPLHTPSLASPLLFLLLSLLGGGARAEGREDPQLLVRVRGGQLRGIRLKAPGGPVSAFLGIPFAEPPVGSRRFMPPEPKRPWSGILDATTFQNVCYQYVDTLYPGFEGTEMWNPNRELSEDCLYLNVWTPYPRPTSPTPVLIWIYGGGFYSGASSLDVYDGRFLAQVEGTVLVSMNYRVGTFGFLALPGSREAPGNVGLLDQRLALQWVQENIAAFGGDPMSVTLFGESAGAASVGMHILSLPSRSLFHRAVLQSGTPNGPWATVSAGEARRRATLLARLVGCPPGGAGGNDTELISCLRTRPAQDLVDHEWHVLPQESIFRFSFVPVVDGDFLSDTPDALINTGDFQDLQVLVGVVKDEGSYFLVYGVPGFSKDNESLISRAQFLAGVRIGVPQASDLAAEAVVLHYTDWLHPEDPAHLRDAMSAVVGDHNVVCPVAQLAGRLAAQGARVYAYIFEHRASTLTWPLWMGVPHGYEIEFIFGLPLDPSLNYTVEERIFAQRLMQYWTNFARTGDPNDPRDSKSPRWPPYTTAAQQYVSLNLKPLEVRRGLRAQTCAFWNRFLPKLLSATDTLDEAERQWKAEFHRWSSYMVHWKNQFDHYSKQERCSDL
Put plainly: Inhibition of AChE in rat cortex homogenate using acetylthiocholine iodide as substrate after 20 mins by Ellman's method.

Data set [3] concerns the target T3, Amine oxidase [flavin-containing] A (Homo sapiens, UniProt P21397).
T3 sequence (P21397 whole entry): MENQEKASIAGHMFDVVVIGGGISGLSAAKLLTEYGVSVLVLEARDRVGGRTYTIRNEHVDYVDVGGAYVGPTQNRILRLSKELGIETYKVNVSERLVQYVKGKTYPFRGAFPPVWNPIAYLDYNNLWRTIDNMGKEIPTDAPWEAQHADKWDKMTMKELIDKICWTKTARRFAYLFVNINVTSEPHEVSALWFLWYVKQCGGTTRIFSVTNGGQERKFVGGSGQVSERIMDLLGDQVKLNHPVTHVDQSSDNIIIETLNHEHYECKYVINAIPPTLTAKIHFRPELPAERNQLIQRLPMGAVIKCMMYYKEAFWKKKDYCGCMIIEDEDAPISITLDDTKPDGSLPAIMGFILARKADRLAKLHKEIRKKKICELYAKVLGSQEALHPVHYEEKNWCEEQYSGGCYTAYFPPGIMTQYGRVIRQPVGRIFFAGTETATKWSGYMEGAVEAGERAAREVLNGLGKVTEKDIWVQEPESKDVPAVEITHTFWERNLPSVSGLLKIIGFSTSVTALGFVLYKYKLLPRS
Put plainly: Inhibition of recombinant human MAOA at 50 uM using p-tyramine as substrate preincubated for 15 mins followed by substrate addition measured after 15 mins by Amplex red reagent based fluorescence assay. Particulars: 0.25 h. The gist of the method:
(§1)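 Recombinant human MAO-A (12.5 µg/mL) or MAO-B (75 µg/mL) preincubated 15 min at 37 °C with compound (diluted from 10 mM DMSO stock in 50 mM KH2PO4, pH 7.4). Amplex Red working solution added: 2 mM p-tyramine (MAO-A) or benzylamine (MAO-B), 2 U/mL HRP. After 15 min at 37 °C, fluorescence read (ex 545/em 590), background from enzyme-free wells subtracted.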

Data set [4] in a line: Antioxidant activity assessed as trolox equivalent of AAPH radical scavenging activity preincubated for 10 mins followed by AAPH addition measured every 2 mins for 180 mins by ORAC-FL assay. It counts as functional. In short, it runs like this: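 Compound at 20 µM (diluted from 10 mM DMSO stock in 75 mM phosphate, pH 7.4) with fluorescein (0.117 µM diluted) for 10 min at 37 °C, then AAPH (40 mM solution) added. Fluorescence (ex 485/em 535) read every 2 min for 180 min. […] Triplicate wells, ≥3 runs.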

Data set [5] addresses T3, Amine oxidase [flavin-containing] A. Put plainly: Inhibition of recombinant human MAOA using p-tyramine as substrate preincubated for 15 mins followed by substrate addition measured after 15 mins by Amplex red reagent based fluorescence assay.
In data set [6] the target is T1, Amine oxidase [flavin-containing] B.
The species entered for the next data set is Homo sapiens. The experiment in a line: Selectivity index, ratio of IC50 for recombinant human MAOA to IC50 for recombinant human MAOB. The gist of the method: as §1

Bounds are passed on as bounds.

Chain of Butyrylcholinesterase (Rattus norvegicus) (Q9JKC1 as listed by the source): as the sequence (Q9JKC1 whole entry) above

With `C#CCNCCCc1cn(-c2cc(NC(=S)NCC)ncn2)cn1`, the inhibition at 50 µM in [1] stood at 36.6%; in [3], 31.4%. Moreover, the IC50 on Butyrylcholinesterase was over 40 µM; on Acetylcholinesterase it was 0.381 µM; in data set [5] it was over 50 µM; in [6] it was over 50 µM. Also, in the data set filed under Rattus norvegicus, the Ratio IC50 was over 105. In [2], this compound returned an inhibition of 12.7%. The Papp at 12 h, 100 ug/ml in “in vitro” came to 3.26 ×10⁻⁶ cm/s. Further, the Activity (umolequiv/umol) in [4] is 0.186.

Consider `C#CCN(CC#C)Cc1cn(-c2cc(NC(=S)NCC)ncn2)cn1`, for which the results for the inhibition at 50 µM in data set [1] and in data set [3] were 42.1% and 15.5%, respectively. In addition, the IC50 at Butyrylcholinesterase was over 40 µM; against Acetylcholinesterase it was 0.718 µM; in data set [5] it was over 50 µM; in data set [6] it was over 50 µM. For the same compound, the Ratio IC50 in the data set filed under Rattus norvegicus was over 56. Also, the inhibition in [2] came out at 4.97%. The Activity (umolequiv/umol) in data set [4] was 0.585.

For `C#CCN(C)CCc1cn(-c2cc(NC(=S)NCC)ncn2)cn1`, the IC50 is over 40 µM against Butyrylcholinesterase, 0.392 µM against Acetylcholinesterase, 9 µM in [5] and 12.4 µM in [6]. Moreover, the Ratio IC50 in the data set filed under Homo sapiens was 0.724; in the data set filed under Rattus norvegicus it was over 102. For the same compound, in [2], the inhibition is 8.91%. In addition, the Papp at 12 h, 100 ug/ml in the data set “in vitro” was determined as 3.33 ×10⁻⁶ cm/s. The Activity (umolequiv/umol) in data set [4] was 1.24.

Take `C#CCNCCc1cn(-c2cc(NC(=S)NCC)ncn2)cn1`: the inhibition at 50 µM turned out to be 19.2% in data set [1] and 54.2% in [3]. The IC50 was over 40 µM at Butyrylcholinesterase, 0.228 µM against Acetylcholinesterase, over 50 µM in data set [5] and over 50 µM in [6]. In addition, in the data set filed under Rattus norvegicus, the Ratio IC50 is over 175. The compound also yielded an inhibition in [2] of 8.73%. Moreover, in the data set “in vitro”, the Papp at 12 h, 100 ug/ml came to 3.24 ×10⁻⁶ cm/s. For the same compound, in data set [4], the Activity (umolequiv/umol) came out at 1.27.

As for `C#CCN(CCCC)Cc1cn(-c2cc(NC(=S)NCC)ncn2)cn1`, the inhibition at 50 µM amounted to 20.1% in [1] and 2.43% in [3]. Further, the IC50 was over 40 µM at Butyrylcholinesterase, 0.675 µM on Acetylcholinesterase, over 50 µM in data set [5] and over 50 µM in data set [6]. The Ratio IC50 in the data set filed under Rattus norvegicus is over 59. This compound yielded an inhibition in data set [2] of 13.4%. For the same compound, the Activity (umolequiv/umol) in data set [4] came to 0.238.

With `C#CCN(CC)CCc1cn(-c2cc(NC(=S)NCC)ncn2)cn1`, the inhibition at 50 µM in data set [1] was determined as 49.4%; in data set [3], 13%. Besides, the IC50 at Butyrylcholinesterase is over 40 µM; at Acetylcholinesterase, 1.34 µM; in data set [5], over 50 µM; in data set [6], over 50 µM. Also, the Ratio IC50 in the data set filed under Rattus norvegicus is over 30. Moreover, the inhibition in [2] amounted to 2.44%.

Take `C#CCN(CC#N)CCc1cn(-c2cc(NC(=S)NCC)ncn2)cn1`: the inhibition at 50 µM in data set [1] was 24.9%; in data set [3], 13.9%. In addition, the IC50 was over 40 µM on Butyrylcholinesterase, 0.597 µM at Acetylcholinesterase, over 50 µM in data set [5] and over 50 µM in data set [6]. In addition, the Ratio IC50 in the data set listed under Rattus norvegicus is over 67. The same compound gave an inhibition in data set [2] of 3.02%. Further, the Activity (umolequiv/umol) in [4] worked out at 0.556.

As to `C#CCN(CC)Cc1cn(-c2cc(NC(=S)NCC)ncn2)cn1`, the inhibition at 50 µM is 35.1% in [1] and 6.71% in data set [3]. Also, the IC50 was over 40 µM against Butyrylcholinesterase, 0.482 µM against Acetylcholinesterase, over 50 µM in data set [5] and over 50 µM in [6]. The Ratio IC50 in the data set listed under Rattus norvegicus is over 83. The same compound yielded an inhibition in data set [2] of 10.5%. In addition, the Activity (umolequiv/umol) in data set [4] was found to be 1.38.

On to `C#CCN(CC#N)Cc1cn(-c2cc(NC(=S)NCC)ncn2)cn1`, for which the values for the inhibition at 50 µM in data set [1] and in data set [3] were 15.3% and 2.01%, respectively. In addition, the IC50 against Butyrylcholinesterase was over 40 µM; at Acetylcholinesterase, 0.707 µM; in data set [5] it was over 50 µM; in data set [6], over 50 µM. The Ratio IC50 in the data set listed under Rattus norvegicus was over 57. This compound also had an inhibition in data set [2] of 5.48%. In data set [4], the Activity (umolequiv/umol) is 0.494.

As to `C#CCN1CCN(Cc2cn(-c3cc(NC(=S)NCC)ncn3)cn2)CC1`, the inhibition at 50 µM in [1] worked out at 13.3%; in data set [3], 9.22%. For the same compound, the IC50 at Butyrylcholinesterase was over 40 µM; at Acetylcholinesterase, 0.482 µM; in [5] it was over 50 µM; in data set [6] it was over 50 µM. The Ratio IC50 in the data set filed under Rattus norvegicus was over 83. Besides, the inhibition in data set [2] was determined as 7.3%. For the same compound, in data set [4], the Activity (umolequiv/umol) worked out at 1.03.

As for `C#CCN(CCC)Cc1cn(-c2cc(NC(=S)NCC)ncn2)cn1`, the values for the inhibition at 50 µM in data set [1] and in data set [3] were 24.3% and 1.76%, respectively. For the same compound, the IC50 was over 40 µM on Butyrylcholinesterase, 0.485 µM at Acetylcholinesterase, over 50 µM in data set [5] and over 50 µM in data set [6]. Moreover, the Ratio IC50 in the data set filed under Rattus norvegicus is over 83. In data set [2], this compound displayed an inhibition of 7.75%. In data set [4], the Activity (umolequiv/umol) worked out at 0.448.

Turning to `C#CCN(C)CCCc1cn(-c2cc(NC(=S)NCC)ncn2)cn1`, the IC50 against Butyrylcholinesterase is over 40 µM; against Acetylcholinesterase, 0.459 µM; in data set [5], over 50 µM; in [6], 3.23 µM. In data set [2], this compound had an inhibition of 6.7%. Moreover, the inhibition at 50 µM in data set [3] came out at 63.8%. In data set [4], the Activity (umolequiv/umol) turned out to be 0.447.

As to `C#CCN(Cc1ccccc1)Cc1cn(-c2cc(NC(=S)NCC)ncn2)cn1`, the inhibition at 50 µM in data set [1] came out at 18.4%; in data set [3], 17.8%. Further, the IC50 is over 40 µM against Butyrylcholinesterase, 0.585 µM against Acetylcholinesterase, over 50 µM in data set [5] and over 50 µM in data set [6]. Further, the Ratio IC50 in the data set listed under Rattus norvegicus is over 68. Besides, the inhibition in data set [2] worked out at 9.28%.

For `C#CCN(Cc1cn(-c2cc(NC(=S)NCC)ncn2)cn1)C(C)=O`, the inhibition at 50 µM in [1] was determined as 1.17%; in [3], 4.83%. Besides, the IC50 is over 40 µM at Butyrylcholinesterase, 0.515 µM on Acetylcholinesterase, over 50 µM in [5] and over 50 µM in data set [6]. In addition, the Ratio IC50 in the data set filed under Rattus norvegicus is over 78. Moreover, the inhibition in [2] was 5.15%. In addition, the Activity (umolequiv/umol) in data set [4] came to 1.17.
